Data taken from ChEMBL document CHEMBL1140072, “Discovery of novel and cardioselective diltiazem-like calcium channel blockers via virtual screening” (J Med Chem, 2008).

Key:
[1] = Negative inotropic activity in guinea pig left atrium assessed as decrease in atrial tension at 5 uM relative to control; format: functional, Cavia porcellus, Cardiac atrium; design: scale not given: the % may be the effect or the level left
[2] = Negative inotropic activity in guinea pig left atrium assessed as decrease in atrial tension relative to control; format: functional, tissue-based; settings: Cavia porcellus, Cardiac atrium
[3] = system: Ileum; assay: Vasorelaxant activity in K+-depolarized guinea pig ileum longitudinal smooth muscle assessed as inhibition of calcium-induced contraction; format: functional, tissue-based; settings: Cavia porcellus
[4] = system: Aorta; assay: Vasorelaxant activity in K+-depolarized guinea pig aorta assessed as inhibition of calcium-induced contraction at 100 uM; format: functional; settings: Cavia porcellus
[5] = Negative chronotropic activity in guinea pig spontaneously beating right atrium assessed as decrease in atrial rate at 100 uM relative to control; format: functional, tissue-based, Cavia porcellus, Cardiac atrium; design: scale not given: the % may be the effect or the level left
[6] = system: Ileum; assay: Vasorelaxant activity in K+-depolarized guinea pig ileum longitudinal smooth muscle assessed as inhibition of calcium-induced contraction at 100 uM; format: functional; settings: Cavia porcellus
[7] = Negative inotropic activity in guinea pig left atrium assessed as decrease in atrial tension at 50 uM relative to control; format: functional, tissue-based, Cavia porcellus, Cardiac atrium; design: scale not given: the % may be the effect or the level left
[8] = system: Ileum; assay: Vasorelaxant activity in K+-depolarized guinea pig ileum longitudinal smooth muscle assessed as inhibition of calcium-induced contraction at 50 uM; format: functional; settings: Cavia porcellus
[9] = Negative chronotropic activity in guinea pig spontaneously beating right atrium assessed as decrease in atrial rate at 100 uM relative to control; design: scale not given: the % may be the effect or the level left
[10] = system: Ileum; assay: Vasorelaxant activity in K+-depolarized guinea pig ileum longitudinal smooth muscle assessed as inhibition of calcium-induced contraction at 10 uM; format: functional; settings: Cavia porcellus
[11] = Negative inotropic activity in guinea pig left atrium assessed as decrease in atrial tension at 100 uM relative to control; format: functional, tissue-based, Cavia porcellus, Cardiac atrium; design: scale not given: the % may be the effect or the level left
[12] = system: Aorta; assay: Vasorelaxant activity in K+-depolarized guinea pig aorta assessed as inhibition of calcium-induced contraction at 50 uM; format: functional; settings: Cavia porcellus
[13] = Negative inotropic activity in guinea pig left atrium assessed as decrease in atrial tension at 1 uM relative to control; format: functional, Cavia porcellus, Cardiac atrium; design: scale not given: the % may be the effect or the level left
[14] = Negative chronotropic activity in guinea pig spontaneously beating right atrium assessed as decrease in atrial rate at 10 uM relative to control; format: functional, Cavia porcellus, Cardiac atrium; design: scale not given: the % may be the effect or the level left
[15] = Negative inotropic activity in guinea pig left atrium assessed as decrease in atrial tension at 10 uM relative to control; format: functional, Cavia porcellus, Cardiac atrium; design: scale not given: the % may be the effect or the level left
[16] = biological target: L-type calcium channel (Rattus norvegicus, UniProt P22002+P27732+Q02485); assay: Displacement of [3H]diltiazem from L-type calcium channel in Sprague-Dawley rat cardiac myocytes at 10 uM; format: cell-based; settings: probe [3H]diltiazem, read-out: Activity
[17] = biological target: Voltage-gated L-type calcium channel (Rattus norvegicus, UniProt P22002+Q02485+P27732); assay: Displacement of [3H]diltiazem from L-type calcium channel in Sprague-Dawley rat cardiac myocytes; format: cell-based
Outline: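 Rat cardiomyocyte preparation. [3H]diltiazem at 5 nM is incubated with test compound at increasing concentrations from 0.1 nM to 100 µM. The readout is the inhibition of [3H]diltiazem binding to the benzothiazepine site.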

[18] = Dissociation constant, pKa of the compound; format: physicochemical
Outline: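 pKa values are calculated in silico, not measured experimentally.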

[19] = system: Ileum; assay: Vasorelaxant activity in K+-depolarized guinea pig ileum longitudinal smooth muscle assessed as inhibition of calcium-induced contraction at 1 uM; format: functional; settings: Cavia porcellus
[20] = Negative chronotropic activity in guinea pig spontaneously beating right atrium assessed as decrease in atrial rate at 5 uM relative to control; format: functional, Cavia porcellus, Cardiac atrium; design: scale not given: the % may be the effect or the level left

SMILES | EC50 [2] | IC50 [3] | inhibition at 100 µM [4] | Activity [5] | inhibition at 100 µM [6] | Activity [11] | further results
CN(C)CCNc1cc(-c2cccnc2)nc2ccccc12 | 300 nM | 20.3 µM | 5% | 4% | 72% | – | Activity [1]: 76%
O=S(=O)(c1ccc(Cl)cc1)N(C1CCNCC1)C1CC1 | 310 nM | 14.1 µM | 19% | – | – | – | Activity [7]: 76%; inhibition at 50 µM [8]: 89%; Activity [9]: 64%
O=S(=O)(c1cccc2c(Cl)cccc12)N1CCCNCC1 | 430 nM | – | – | – | – | 98% | inhibition at 10 µM [10]: 40%; inhibition at 50 µM [12]: 43%; Activity [9]: 46%
CCO[C@]1(c2ccc(Br)cc2)SC=C(C)n2c1noc2=O | 70 nM | – | 11% | – | 3% | – | Activity [13]: 58%; Activity [14]: 16%
CCc1c(C)cc(C)cc1OC[C@@H](O)CNC(C)C | 3590 nM | – | 30% | 40% | – | – | Activity [7]: 76%
CCOc1ccc(NC(=O)CCN(CC)CC)cc1 | 1050 nM | – | 11% | 30% | – | 79% | –
CC(C)(CNC(=S)Nc1ccccc1)N1CCOCC1 | 730 nM | 16.5 µM | 20% | 10% | 76% | 94% | –
COc1ccccc1NC(=O)OCC1CCCCN1C (configuration not stated) | 970 nM | 18.4 µM | 10% | 17% | 73% | 87% | –
COc1ccc(Cl)cc1NC(=O)N1CCN(C)CC1 | 340 nM | – | 7% | 10% | 44% | – | Activity [7]: 67%
O=C(COc1ccccc1Cl)N1CCNCC1 | 520 nM | – | 1% | 3% | – | – | Activity [7]: 60%
CCN(CC)CCOc1ccc2ccc(=O)oc2c1 | 250 nM | – | 14% | 28% | 22% | – | Activity [15]: 67%
CN1CCN(S(=O)(=O)c2cccc3cccnc23)CC1 | 450 nM | – | 18% | – | 28% | – | Activity [15]: 84%; inhibition at 10 µM [16]: 60%; Activity [9]: 19%
CN(C)CCNC(=O)c1cc2ccccc2cc1O | 350 nM | 20.2 µM | 13% | 35% | 61% | 90% | Ki [17]: 0.45 µM
Cc1ccccc1CC(=O)c1ccc(O)c(CN(C)C)c1O | 840 nM | – | 4% | – | – | – | Activity [1]: 78%; pKa [18]: 10.7; Activity [9]: 48%
CN(Cc1ccccc1)Cc1ccnc(Br)c1O | 1110 nM | 3.28 µM | 2% | 6% | – | 70% | inhibition at 50 µM [8]: 57%
COc1cc2c(cc1OC)[C@H]1CC(=O)[C@H]3CCC[C@H]3N1CC2 | 2170 nM | – | 3% | 4% | – | 64% | –
Cc1cc(C(C)(C)C)cc(C)c1NC(=O)CN1CCOCC1 | 840 nM | – | 26% | 29% | – | – | Activity [15]: 87%
CN(C)CCOC(c1ccc(Cl)cc1)c1ccccn1 (configuration not stated) [CARBINOXAMINE] | 250 nM | 9.34 µM | 28% | 48% | – | 76% | EC30 [2]: 0.48 µM; inhibition at 50 µM [8]: 62%; Ki [17]: 1.08 µM
CC(C)NC[C@@H](O)COc1cccc2ccccc12 [DEXPROPRANOLOL] | – | – | 36% | – | 74% | – | Activity [7]: 92%; Activity [9]: 26%
COc1ccc([C@@H]2Sc3ccccc3N(CCN(C)C)C(=O)[C@@H]2OC(C)=O)cc1 [DILTIAZEM] | 790 nM | 0.11 µM | 88% | – | – | – | Activity [15]: 78%; inhibition at 1 µM [19]: 98%; EC30 [2]: 0.07 µM; IC50 [2]: 2600 nM; Activity [20]: 94%
COc1ccc(CN(CCN(C)C)c2ccccn2)cc1 [PYRILAMINE] | 6260 nM | – | 23% | 47% | – | 81% | –
